Assay results gathered from unrelated publications.
Lines come from different studies, so protocols differ.
CYP3A4: Cytochrome P450 3A4 (CYP3A4, Homo sapiens, UniProt P08684)
CYP1A2: Cytochrome P450 1A2 (CYP1A2, Homo sapiens, UniProt P05177)

Structure (SMILES) | tested on | assay | system | setting | quantity | value
CCCCCCCC(=O)N[C@@H](CCCCN)C(=O)N[C@@H](CCCCN)C(=O)N[C@@H](C)C(=O)N[C@@H](CC(C)C)C(=O)N[C@@H](CCCCN)C(=O)N[C@@H](CC(C)C)C(=O)N[C@@H](C)C(=O)N[C@@H](CCCCN)C(=O)N[C@@H](CCCCN)C(=O)N1CCC[C@H]1C(=O)N[C@@H](CC(C)C)C(=O)N[C@@H](CCCCN)C(=O)N[C@@H](CC(C)C)C(=O)N[C@@H](CC(C)C)C(=O)N[C@@H](CCCCN)C(N)=O |  |  | female CD-1 mouse, blood | intravenous, 3 mg/kg, single dose | Cmax | 1420 ng/mL
O=C(Nc1ncc([N+](=O)[O-])s1)c1ccccc1O | BHK-21 | cell growth or viability, MTT |  |  | CC50 | > 1000 µM
NCCc1ccccn1 | CYP3A4 | thermal stability |  |  | ΔTm | -0.1 °C
CCC[C@@](N)(CO)CCc1ccc(OCCCCCC(C)C)cc1 | CYP1A2 | enzyme activity, inhibitor |  |  | IC50 | > 50 µM
CCc1cc(/C(C)=N/OCc2ccc(C3CCCCC3)c(C(F)(F)F)c2)ccc1CN1CC(C(=O)O)C1 | CYP3A4 | enzyme activity, inhibitor | human, liver microsomes | 200 µM, 20 min, midazolam probe | inhibition | 11.5%
Cc1cccc(F)c1N1CCC(N2Cc3cn(CC(C)(F)F)nc3N(Cc3ccccc3C(F)(F)F)C2=O)CC1 | CYP3A4 | enzyme activity, inhibitor | human, liver microsomes | midazolam probe | IC50 | > 10 µM
CN[C@H](CC(C)C)C(=O)N[C@H]1C(=O)N[C@@H](CC(N)=O)C(=O)N[C@H]2C(=O)NC3C(=O)N[C@H](C(=O)N[C@H](C(=O)NCCC[N+](C)(C)C)c4cc(O)cc(O)c4-c4cc3ccc4O)[C@H](O)c3ccc(c(Cl)c3)Oc3cc2cc(c3OC2OC(CO)C(O)[C@H](O)[C@@H]2O[C@H]2CC(C)(NCc3ccc(-c4ccc(Cl)cc4)cc3)[C@H](O)[C@H](C)O2)Oc2ccc(cc2Cl)[C@H]1O (some centres unmarked) |  |  | mouse, plasma | intravenous, 50 mg/kg | Cmax | 58900 ng/mL
Cc1cc(C)nc(Nc2ncc(C(=O)NCCc3c(C)[nH]c4ccccc34)cn2)c1 |  | metabolic stability | cynomolgus monkey, liver microsomes | 1 µM | microsomal CLint | 99 µL/min/mg
O=C(Nc1ccc(O)cc1)c1ccccc1O | BHK-21 | cell growth or viability, MTT |  |  | CC50 | > 1000 µM
C[C@]12CC[C@H](n3ccnc3)CC1=CC[C@@H]1[C@@H]2CC[C@]2(C)C(n3cnc4ccccc43)=CC[C@@H]12.Cl.Cl |  |  | male CD-1 mouse, plasma | oral, 10 mg/kg | Cmax | 1510 ng/mL
O=C1NC(=O)/C(=C\c2ccc3ccccc3c2)S1 | BHK-21 | cell growth or viability, MTT |  |  | CC50 | > 100 µM
Cc1nc2c([nH]1)c(=O)n(C)c(=O)n2Cc1ccco1 | CYP1A2 | enzyme activity, inhibitor | human, liver microsomes | 40 µM | inhibition | 71%
O=C(Nc1ncc([N+](=O)[O-])s1)c1cccs1 | BHK-21 | cell growth or viability, MTT |  |  | CC50 | > 1 µM
COC(=O)C1CCN(C(=O)c2ccc(NCc3cnc4nc(N)nc(N)c4n3)cc2)CC1 | CYP3A4 | enzyme activity, inhibitor, luciferase |  | 10 µM | inhibition | -13.4%
